Assay results reported in ChEMBL document CHEMBL1145927 (J Med Chem, 2003).
pIC50: −log10 of the molar value.

Tests used:
[1] = target: T1, Prostaglandin G/H synthase 1 (Ovis aries) (UniProt P05979); test: Compound was tested for in vitro inhibition of recombinant ovine Prostaglandin G/H synthase 1 (COX-1) at a concentration of 100 uM
T1 sequence (whole entry): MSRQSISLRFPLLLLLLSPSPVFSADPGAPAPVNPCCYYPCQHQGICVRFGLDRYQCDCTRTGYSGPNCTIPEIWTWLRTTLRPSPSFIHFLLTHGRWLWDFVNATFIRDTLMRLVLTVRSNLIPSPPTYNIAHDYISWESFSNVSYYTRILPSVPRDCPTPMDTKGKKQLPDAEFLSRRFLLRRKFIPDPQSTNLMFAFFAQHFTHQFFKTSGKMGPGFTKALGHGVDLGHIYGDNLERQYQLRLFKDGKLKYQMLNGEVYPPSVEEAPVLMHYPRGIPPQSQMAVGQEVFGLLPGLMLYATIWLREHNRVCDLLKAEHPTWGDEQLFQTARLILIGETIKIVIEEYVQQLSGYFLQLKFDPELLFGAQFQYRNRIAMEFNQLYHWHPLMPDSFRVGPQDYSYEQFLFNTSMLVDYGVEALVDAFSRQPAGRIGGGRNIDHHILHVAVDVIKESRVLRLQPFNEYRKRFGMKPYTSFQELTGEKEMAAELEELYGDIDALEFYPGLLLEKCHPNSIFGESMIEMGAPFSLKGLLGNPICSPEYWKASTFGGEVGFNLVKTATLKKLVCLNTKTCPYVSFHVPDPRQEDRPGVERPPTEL
How it was run: (§1)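 Supplied recombinant ovine COX-1 (5 units) preincubated 2 min at 25 °C in 0.1 M Tris-HCl pH 8.0 with 5 mM EDTA, 2 mM phenol and heme; compound or DMSO added, 20 min at 25 °C; started with 10 mM arachidonic acid stock, 2 min at 37 °C; stopped with HCl, SnCl2 reduction; prostaglandins by EIA; percent inhibition versus solvent control.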

[2] = target: T2, Prostaglandin G/H synthase 2 (Homo sapiens) (UniProt P35354); settings: at 1 µM
T2 sequence (whole entry): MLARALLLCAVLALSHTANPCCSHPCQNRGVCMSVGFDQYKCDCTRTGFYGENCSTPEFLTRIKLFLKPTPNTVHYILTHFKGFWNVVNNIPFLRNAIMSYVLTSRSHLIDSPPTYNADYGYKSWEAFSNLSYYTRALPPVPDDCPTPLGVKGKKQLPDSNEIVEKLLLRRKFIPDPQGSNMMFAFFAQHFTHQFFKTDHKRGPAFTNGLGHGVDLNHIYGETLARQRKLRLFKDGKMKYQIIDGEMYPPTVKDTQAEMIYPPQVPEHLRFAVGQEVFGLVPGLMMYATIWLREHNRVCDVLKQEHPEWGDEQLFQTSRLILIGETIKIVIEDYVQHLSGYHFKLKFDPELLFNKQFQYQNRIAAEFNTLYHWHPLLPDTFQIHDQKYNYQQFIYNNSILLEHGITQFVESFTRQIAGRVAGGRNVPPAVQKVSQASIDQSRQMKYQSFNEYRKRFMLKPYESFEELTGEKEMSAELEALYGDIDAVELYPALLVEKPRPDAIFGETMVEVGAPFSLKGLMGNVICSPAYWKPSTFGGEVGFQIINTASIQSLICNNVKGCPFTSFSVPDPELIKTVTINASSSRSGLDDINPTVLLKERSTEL

[3] = target: T2, Prostaglandin G/H synthase 2 (Homo sapiens); settings: at 10 µM
[4] = target: T3, Prostaglandin G/H synthase 1 (Homo sapiens, UniProt P23219); test: In vitro average percent inhibition of human prostaglandin G/H synthase 1 (COX-1) at a concentration of 100 uM
T3 sequence (P23219 whole entry): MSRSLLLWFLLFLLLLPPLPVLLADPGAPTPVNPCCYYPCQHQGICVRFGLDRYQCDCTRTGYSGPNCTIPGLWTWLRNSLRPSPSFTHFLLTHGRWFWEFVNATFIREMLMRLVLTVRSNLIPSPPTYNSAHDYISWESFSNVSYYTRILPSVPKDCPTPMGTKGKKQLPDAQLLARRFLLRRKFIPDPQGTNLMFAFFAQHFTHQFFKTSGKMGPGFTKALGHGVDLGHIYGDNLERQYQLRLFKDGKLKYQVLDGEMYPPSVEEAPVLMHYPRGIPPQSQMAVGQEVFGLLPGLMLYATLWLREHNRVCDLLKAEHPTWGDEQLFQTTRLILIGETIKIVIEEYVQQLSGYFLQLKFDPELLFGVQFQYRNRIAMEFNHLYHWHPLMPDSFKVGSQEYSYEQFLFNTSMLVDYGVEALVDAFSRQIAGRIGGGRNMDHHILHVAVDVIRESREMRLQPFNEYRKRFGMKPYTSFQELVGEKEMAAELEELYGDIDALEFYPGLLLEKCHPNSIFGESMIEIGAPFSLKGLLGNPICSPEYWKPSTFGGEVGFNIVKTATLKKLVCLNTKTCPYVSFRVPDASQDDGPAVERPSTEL
How it was run: as §1, with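 “human” for “ovine”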

[5] = target: T3, Prostaglandin G/H synthase 1; test: Compound was tested for the inhibition of recombinant human Prostaglandin G/H synthase 1 (COX-1)
[6] = target: T4, Prostaglandin G/H synthase 2 (Homo sapiens, UniProt P35354); test: Compound was tested for the inhibition of recombinant human Prostaglandin G/H synthase 2 (COX-2)
T4 sequence (P35354 whole entry): T2 sequence (whole entry)

[7] = target: T3, Prostaglandin G/H synthase 1; test: In vitro average percent Inhibition of Prostaglandin G/H synthase 1 (COX-1) at a concentration of 100 uM determined in human whole blood assay by human whole blood (HWB) assay; format: tissue-based
[8] = target: T3, Prostaglandin G/H synthase 1; test: In vitro average percent Inhibition of Prostaglandin G/H synthase 1 (COX-1) at a concentration of 100 uM determined in human whole blood by human whole blood (HWB) assay; format: tissue-based
[9] = target: T3, Prostaglandin G/H synthase 1; test: In vitro average percent uM in human whole blood by human whole blood assay; format: tissue-based; settings: concentration not given here
[10] = target: T2, Prostaglandin G/H synthase 2 (Homo sapiens); settings: Blood; at 1 µM
[11] = target: T2, Prostaglandin G/H synthase 2 (Homo sapiens); settings: Blood; at 10 µM
[12] = target: T2, Prostaglandin G/H synthase 2 (Homo sapiens); test: In vitro average percent Inhibition of Prostaglandin G/H synthase 2 (COX-2) at a concentration of 10 uM determined human whole blood by human whole blood (HWB) assay
How it was run: (§2)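 Heparinized whole blood from male or female donors free of aspirin/NSAIDs for 14 days, 1 mL aliquots pre-warmed 15 min at 37 °C, 5% CO2; compound in DMSO, duplicate wells; COX-2 induced by E. coli LPS added 4.5 h later, incubated 5 h; stopped on ice with 2 mM EGTA; plasma methanol-extracted, TXB2 by EIA; average of two donors.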

[13] = target: T3, Prostaglandin G/H synthase 1; test: In vitro average percent Inhibition of Prostaglandin G/H synthase 1 (COX-1) at a concentration of 100 uM in human whole blood by human whole blood assay; format: tissue-based
[14] = target: T3, Prostaglandin G/H synthase 1; settings: at 100 µM
[15] = target: T2, Prostaglandin G/H synthase 2 (Homo sapiens); test: In vitro average percent Inhibition of Prostaglandin G/H synthase 2 (COX-2) at a concentration of 10 uM determined by human whole blood (HWB) assay; how it was run: as §2
[16] = target: T3, Prostaglandin G/H synthase 1; test: Compound was tested for in vitro inhibition of recombinant human Prostaglandin G/H synthase 1 (COX-1) by enzyme Assay
[17] = target: T4, Prostaglandin G/H synthase 2; test: Compound was tested for the inhibition of recombinant human Prostaglandin G/H synthase 2 (COX-2) by enzyme Assay
[18] = target: T2, Prostaglandin G/H synthase 2 (Homo sapiens); test: In vitro average percent Inhibition of Prostaglandin G/H synthase 2 (COX-2) at a concentration of 1 uM determined in human whole blood by human whole blood assay; format: tissue-based; how it was run: as §2
[19] = target: T2, Prostaglandin G/H synthase 2 (Homo sapiens); test: In vitro average percent Inhibition of Prostaglandin G/H synthase 2 (COX-2) at a concentration of 10 uM determined in human whole blood by human whole blood assay; format: tissue-based; how it was run: as §2
[20] = target: T4, Prostaglandin G/H synthase 2; test: Compound was tested for the inhibition of human Prostaglandin G/H synthase 2 (COX-2) in human whole blood; format: tissue-based
[21] = target: T3, Prostaglandin G/H synthase 1; test: Compound was tested for the inhibition of human Prostaglandin G/H synthase 1 (COX-1) in human whole blood; format: tissue-based
[22] = target: T3, Prostaglandin G/H synthase 1; test: Compound was tested for in vitro Prostaglandin G/H synthase 1 (COX-1) idetermined in human whole blood by human whole blood assay; format: tissue-based
How it was run: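 Heparinised (20 U/mL) whole blood from non-fasted donors free of aspirin/NSAIDs for 14 days, 1 mL aliquots, pre-warmed 15 min at 37 °C, 5% CO2 on a rotating shaker. DMSO-diluted compound added in duplicate; incubation ended 30 min after A23187 by ice and 2 mM EGTA (final). Plasma methanol-extracted, TXB2 by EIA; average of two donors.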

[23] = target: T3, Prostaglandin G/H synthase 1; test: In vitro average percent Inhibition of inhibition of Prostaglandin G/H synthase 1 (COX-1) at a concentration of 100 uM in human whole blood by human whole blood assay; format: tissue-based
[24] = target: T2, Prostaglandin G/H synthase 2 (Homo sapiens); test: In vitro average percent Inhibition of Prostaglandin G/H synthase 2(COX-2) at a concentration of 1 uM determined in human whole blood by human whole blood (HWB) assay; format: tissue-based; how it was run: as §2
[25] = target: T3, Prostaglandin G/H synthase 1; test: In vitro average percent Inhibition of […] Prostaglandin G/H synthase 1 (COX-1) at a concentration of 100 uM determined by human whole blood (HWB) assay

Row | inhibition [1] [%] | inhibition [2] [%] | inhibition [3] [%] | inhibition [4] [%] | inhibition [14] [%] | SMILES | other results
1 | 10 | 90 | 100 | 40 | – | CS(=O)(=O)c1ccc(-c2cc3c(cc2CC2CCCCCC2)OCO3)cc1 | –
2 | – | – | – | – | – | CS(=O)(=O)c1ccc(-c2ccccc2C=C2CCCCC2)cc1 | inhibition [7]: 60%
3 | – | – | – | – | – | CS(=O)(=O)c1ccc(-c2ccccc2Cc2cccc(F)c2)cc1 | inhibition [8]: 35%
4 | 0 | 10 | 40 | – | – | Cc1cccc(C(=O)c2cc3c(cc2-c2ccc(S(C)(=O)=O)cc2)OCO3)c1 | inhibition [9]: 95%; inhibition [10]: 40%; inhibition [11]: 85%
5 | 10 | 10 | 0 | – | – | CS(=O)(=O)c1ccc(-c2cc3c(cc2Cc2ccc(F)cc2)OCO3)cc1 | –
6 | – | – | – | – | – | CS(=O)(=O)c1ccc(-c2ccccc2C(=O)c2cccc(F)c2)cc1 | inhibition [8]: 45%; inhibition [12]: 40%
7 | – | 10 | 90 | – | 0 | CS(=O)(=O)c1ccc(-c2cc3c(cc2C(=O)c2ccccc2)OCO3)cc1 | inhibition [10]: 25%; inhibition [13]: 75%; inhibition [11]: 65%
8 | 80 | 65 | 90 | 70 | – | CS(=O)(=O)c1ccc(-c2cc3c(cc2C=C2CCCC2)OCO3)cc1 | –
9 | – | – | – | – | – | COc1cc(Cc2cc(F)cc(F)c2)c(-c2ccc(S(C)(=O)=O)cc2)cc1OC | inhibition [8]: 0%; inhibition [15]: 15%
10 | 25 | 50 | 80 | – | – | Cc1ccc(Cc2cc3c(cc2-c2ccc(S(C)(=O)=O)cc2)OCO3)cc1 | inhibition [10]: 0%; inhibition [13]: 45%; inhibition [11]: 10%
11 | – | 15 | 0 | 65 | 10 | CS(=O)(=O)c1ccc(-c2cc3c(cc2CCCc2ccccc2)OCO3)cc1 | inhibition [18]: 15%; inhibition [19]: 35%
12 | – | 40 | – | – | 0 | CS(=O)(=O)c1ccc(C2=C(c3ccccc3)C(=O)OC2)cc1 | inhibition [10]: 75%; inhibition [13]: 75%
13 | – | – | – | – | – | CS(=O)(=O)c1ccc(-c2cc3c(cc2Cc2cc(F)cc(F)c2)OCCO3)cc1 | inhibition [8]: 70%; inhibition [15]: 40%
14 | – | 0 | 65 | – | 30 | CS(=O)(=O)c1ccc(-c2cc3c(cc2Cc2cccnc2)OCO3)cc1 | inhibition [10]: 15%; inhibition [13]: 35%; inhibition [11]: 15%
15 | – | – | – | 50 | – | CS(=O)(=O)c1ccc(-c2cc3c(cc2C(=O)c2cccc(F)c2)OCO3)cc1 | pIC50 [20]: 6.00; pIC50 [21]: 4.70
16 | – | 85 | 90 | – | 90 | NS(=O)(=O)c1ccc(-c2cc3c(cc2Cc2ccccc2)OCO3)cc1 | pIC50 [5]: 4.60; pIC50 [6]: 7.30; pIC50 [21]: 4.22; inhibition [8]: 90%
17 | – | 85 | 85 | 65 | 0 | CS(=O)(=O)c1ccc(-c2cc3c(cc2Cc2ccccc2)OCO3)cc1 | pIC50 [20]: 5.00; inhibition [11]: 50%; pIC50 [22]: 4.22
18 | 40 | 10 | 0 | – | – | CS(=O)(=O)c1ccc(-c2cc3c(cc2C(=O)c2cnccc2Br)OCO3)cc1 | –
19 | 15 | 90 | 90 | – | – | CS(=O)(=O)c1ccc(-c2cc3c(cc2Cc2cc(F)cc(F)c2)OCO3)cc1 | inhibition [10]: 15%; inhibition [11]: 40%; inhibition [23]: 70%
20 | 20 | 40 | 70 | – | – | CS(=O)(=O)c1ccc(-c2cc3c(cc2CC2CCCC2)OCO3)cc1 | –
21 | – | – | – | – | – | CS(=O)(=O)c1ccc(-c2cc3c(cc2-c2cc(F)cc(F)c2)OCO3)cc1 | inhibition [24]: 0%; inhibition [25]: 65%; inhibition [15]: 35%

Row | SMILES | inhibition [1] [%] | inhibition [2] [%] | inhibition [3] [%] | inhibition [4] [%] | inhibition [14] [%] | other results
22 | CS(=O)(=O)c1ccc(-c2cc3c(cc2C=C2CCCCCC2)OCO3)cc1 | 0 | 100 | 100 | 35 | – | pIC50 [5]: < 4.00; pIC50 [6]: 6.70
23 | CS(=O)(=O)c1ccc(-c2cc3c(cc2C=C2CCCCC2)OCO3)cc1 | – | 90 | 90 | 50 | 0 | pIC50 [16]: < 4.00; pIC50 [17]: 7.15
